# Screening results as filed in PubChem BioAssay.
# TMEM16A inh = inhibitors of mouse TMEM16A calcium-activated chloride channel; Q8BHY3; HEK293 TMEM16A/YFP iodide influx fluorescence, ionomycin; normalized B-score (activity score, 25-100; higher = stronger inhibition) at 10 µM; actives 1.2% (n = 310,000); AID 588511;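 active = ratio plate-corrected score three or more library SD toward inhibition, starting fluorescence score within five deviations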;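 note: score derived from kinetic fluorescence span divided by baseline fluorescence per well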
# TMEM16A act = mouse TMEM16A channel activation, primary screen; AID 623877; Q8BHY3; B-score at 10 µM; HEK293 TMEM16A/YFP-H148Q/I152L, iodide quench fluorescence; stronger effect = lower value; actives 0.3% (n = 340,000);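 active = fluorescence-ratio B-score plate-corrected deviation score at least 3 library SD below zero, with starting fluorescence score within 5 deviations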;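 note: channel opened by trigger with iodide after compound preincubation; score built on the fluorescence ratio of max minus min over baseline; more negative score means more quench and so TMEM16A activation or potentiation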
# VIM-2 inhibitor = inhibitors of Pseudomonas aeruginosa VIM-2 metallo-beta-lactamase; purified VIM-2, nitrocefin hydrolysis, epi-absorbance fluorescence; inhibition, % at 5.6 µM; actives 0.89% (n = 290,000); AID 1527;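 active = inhibition above the mean of all tested compounds plus 3 SD, cutoff set per screening run, cut at about 7.5% in these data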;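 note: red hydrolysis product quenches plate fluorescence so inhibitors raise well fluorescence; 0% = enzyme with DMSO and 100% = DMSO without enzyme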
# IMP-1 inh = blocks Pseudomonas aeruginosa IMP-1 metallo-beta-lactamase | purified IMP-1, nitrocefin hydrolysis, epi-absorbance fluorescence | inhibition, % at 5.6 µM | actives 0.45% (n = 290,000) | AID 1556;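 active = inhibition above the mean plus 3 SD of all compounds in the same screening run, cut at about 4.5% in these data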;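 note: 0% = IMP-1 with DMSO and 100% = DMSO wells lacking enzyme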
#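 System: purified recombinant IMP-1 beta-lactamase. Medium: Zinc- and detergent-supplemented HEPES buffer, pH 7.1. Compound: one 5.6 µM dose […]. Schedule: 15 min preincubation plus 25 min reaction at 25 °C. Technique: Epi-absorbance fluorescence, 480 nm excitation, 530 nm emission.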
# CHT block = inhibitors of human choline transporter CHT; CHT-expressing cells, membrane potential dye, choline response; stronger effect = lower value; B-score at 10 µM; actives 0.86% (n = 310,000);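 active = B-score over 3 SD under the library average, and starting fluorescence ratio not unusually high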;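 note: choline stimulus applied at its EC90 after an EC20 pre-addition; B-score computed on integrated fluorescence ratio after choline addition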
# Target sequence (Q9GZV3 whole entry, looked up): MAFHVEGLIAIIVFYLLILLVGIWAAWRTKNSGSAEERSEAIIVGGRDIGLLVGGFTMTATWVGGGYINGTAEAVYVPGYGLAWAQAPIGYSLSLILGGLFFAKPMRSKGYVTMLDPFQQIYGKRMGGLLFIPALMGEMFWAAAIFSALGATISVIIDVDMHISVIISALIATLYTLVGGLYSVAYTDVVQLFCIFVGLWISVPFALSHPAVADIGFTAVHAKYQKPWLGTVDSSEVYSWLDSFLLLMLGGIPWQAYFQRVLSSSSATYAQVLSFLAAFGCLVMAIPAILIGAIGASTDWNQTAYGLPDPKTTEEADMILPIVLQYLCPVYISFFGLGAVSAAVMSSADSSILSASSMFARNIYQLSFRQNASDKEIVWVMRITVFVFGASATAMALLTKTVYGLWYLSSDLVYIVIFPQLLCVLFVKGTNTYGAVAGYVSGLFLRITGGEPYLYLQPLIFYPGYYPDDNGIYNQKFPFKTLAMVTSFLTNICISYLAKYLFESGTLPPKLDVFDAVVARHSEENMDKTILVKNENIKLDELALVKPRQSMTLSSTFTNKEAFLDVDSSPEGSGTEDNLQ
# CHT PAM = allosteric activators of human choline transporter CHT; CHT-expressing cells, membrane potential dye, choline EC20; stronger effect = higher value; LV-AA mutant CHT in HEK293 cells; B-score at 10 µM; Q9GZV3; actives 0.49% (n = 310,000);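 active = initial fluorescence not abnormally high and integrated response B-score, plate-corrected, over 3 SD above library mean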
# CHT activ conf = confirmation of human choline transporter (CHT) activators; CHT-expressing cells, membrane potential dye fluorescence (FDSS); % of choline EC20–EC90 response window; HEK293 expressing CHT LV-AA mutant; choline added at its EC20; shares compounds with CHT PAM; activation, % at 10 µM; actives 91% (n = 2,500);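 active = primary screen active, with duplicate mean activation above negative control mean plus 3 SD, cut at about 11% in these data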
# HEK293 MP dye = counter-screen for CHT activators: effect in parental HEK293 cells; membrane potential dye fluorescence (FDSS); measured after EC20 choline addition; ratio readout change at 10 µM, hits read low; shares compounds with CHT PAM; AID 623908; actives 62% (n = 2,500);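 active = duplicate-averaged ratio beyond 3 SD from buffer wells, up or down, though filed actives are nearly all decreases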
# Numbers without * were called inactive; i = inactive; / = not tested or not shown. The list is not random: actives were taken first. Their share in the collection is about 3.4%.
SMILES,TMEM16A inh,TMEM16A act,VIM-2 inhibitor,IMP-1 inh,CHT block,CHT PAM,CHT activ conf,HEK293 MP dye
CC(C)C(=O)N1CCN(c2ccccc2NC(=O)c2ccc([N+](=O)[O-])o2)CC1,i,i,-3,-3,i,11*,39*,i
CCN1CCc2c(sc(NC(=O)c3ccc(S(=O)(=O)N(C)CC4CCCO4)cc3)c2C(N)=O)C1 (configuration not stated),i,i,4,-1,i,i,69*,-38*
O=C(NC1CCCC1)C(c1ccsc1)N(Cc1ccco1)C(=O)Cc1cccs1 (configuration not stated),i,i,-3,-2,i,7.4*,33*,i
O=C(Nc1ccccc1C(=O)NCCCN1CCOCC1)c1cccc([N+](=O)[O-])c1,i,i,-3,0,i,6.3*,50*,-59*
COc1ccc(CN(C)C(C)C(=O)Nc2cccc3ccccc23)cc1 (configuration not stated),i,i,-2,-1,i,i,4,i
CCC(=O)c1ccc(OCC(=O)OC(C)C(=O)N2CCc3ccccc32)cc1 (configuration not stated),i,i,/,/,i,i,/,/
COC(=O)c1ccc(C)c(NS(=O)(=O)c2ccc(OC)cc2)c1,i,i,-4,-3,i,8.1*,48*,i
Cc1ccc(S(=O)(=O)N2CCCC2)cc1C(=O)Nc1ccc(-n2cnnn2)cc1,/,i,/,/,/,/,/,/
Cc1ccc2c(c1)N(CC(=O)Nc1nccs1)C(=O)CO2,/,i,/,/,/,/,/,/
CC1CCC(NC(=O)CCCn2sc3ccccc3c2=O)CC1 (configuration not stated),i,i,-3,-2,i,8.7*,27*,i
O=[N+]([O-])c1ccc(-c2nc(-c3ccncc3)no2)cc1,i,i,-2,-3,i,i,26*,-36*
c1ccc(-c2nc(N3CCOCC3)c3ccccc3n2)nc1,i,i,4,-11,i,10*,69*,-83*
N#Cc1nc(COc2ccccc2)oc1N1CCN(Cc2ccccc2)CC1,i,i,-2,-2,i,10*,36*,i
Cc1ccccc1-c1ccccc1CN1[C@@H](C(C)C)COCCS1(=O)=O,/,i,/,/,/,/,/,/
O=C(CN1c2cccc3cccc(c23)S1(=O)=O)Nc1c(F)c(F)c(F)c(F)c1F,/,i,/,/,/,/,/,/
COc1ccc(C)cc1Nc1n[n+](-c2ccccc2)c(-c2ccc(OC)c(OC)c2OC)s1,i,i,-1,-2,i,9.9*,15*,i
COc1ccc(CNC(=O)CN2C(=O)NC(Cc3ccccc3)(c3ccccc3)C2=O)cc1OC (configuration not stated),/,i,/,/,/,/,/,/
CN1CCN(c2ccc([N+](=O)[O-])cc2NC(=O)c2cccs2)CC1,i,i,-2,-1,i,6.6*,52*,-82*
COc1ccc(N(C)S(=O)(=O)c2cccc(C(=O)NC3CCCCCC3)c2)cc1,i,i,-3,-4,i,i,/,/
Cc1ccc(N2C(=O)N(CC(=O)Nc3ccc([N+](=O)[O-])cc3)C(=O)C2C)cc1 (configuration not stated),i,i,0,0,i,i,/,/
C#CC[N+]1(CC#Cc2ccc(C#CC[N+]3(CC#C)CCOCC3)cc2)CCOCC1,i,i,-1,-4,i,i,38*,-41*
Cc1nn(CC(=O)Nc2ccc(S(N)(=O)=O)cc2)c(=O)c2ccccc12,i,i,-1,3,i,i,/,/
CC1CCCN(C(=O)Cn2nnc(-c3ccc([N+](=O)[O-])cc3)n2)C1 (configuration not stated),i,i,-2,0,i,i,/,/
COc1cccc(-c2cn(C[C@H]3CC[C@@H]([C@@H]4CC[C@H](Cn5cc(-c6cccc(OC)c6)nn5)O4)O3)nn2)c1,i,i,-1,0,i,7*,15*,i
CCc1ccc(C(=O)COC(=O)c2ccc(Cl)nc2)cc1,i,i,0,0,i,i,/,/
SMILES,TMEM16A inh,TMEM16A act,VIM-2 inhibitor,IMP-1 inh,CHT block,CHT PAM,CHT activ conf,HEK293 MP dye
CCCC(NC(=O)C(C)NC(=O)CO/N=C1\C=C2CCC3C4CCC(C(C)=O)[C@@]4(C)CCC3[C@@]2(C)CC1)C(=O)O (some centres not stated),i,i,-1,-3,i,i,/,/
CCC(C)(C)C1CCc2nc3ccccc3c(C(=O)OC(C)C(=O)Nc3c(C)n(C)n(-c4ccccc4)c3=O)c2C1 (configuration not stated),i,i,-2,-3,i,11*,32*,i
Cc1nc2ccc(Cc3ccc4nc(C)[nH]c4c3)cc2[nH]1,i,i,-3,-2,i,7.5*,59*,-54*
CC1(C(=O)Nc2nc3ccccc3s2)CC1(Br)Br (configuration not stated),i,i,1,-1,i,i,/,/
O=[N+]([O-])c1ccc(C[n+]2cccc3ccccc32)cc1,i,i,-2,-2,i,8.1*,47*,-46*
CCCn1c2ccccc2c2nnc(SCCN3CCOCC3)nc21,i,i,6,-3,i,i,/,/
COc1ccccc1OCCNC(=O)CCC(=O)N1CCOCC1,/,i,/,/,/,/,/,/
CCN(CC)CCCNC1=C(Cl)C(=O)c2ccccc2C1=O,i,i,1,-1,i,i,61*,-54*
CNC(C)C#Cc1ccc2oc3cc(C)c(C)cc3c(=O)c2c1 (configuration not stated),i,i,/,/,i,i,/,/
N#CCCN1CCCN(CCC#N)CCN(CCC#N)CCCN(CCC#N)CC1,i,i,-2,-3,i,i,/,/
COc1cc(OC)cc(OC(=O)c2ccc3c(=O)n4c(nc3c2)CCC4)c1,i,i,/,/,i,i,/,/
COc1ccc(S(=O)(=O)N2c3ccccc3OCC2C)cc1 (configuration not stated),i,i,-4,-3,i,7.1*,32*,i
COc1ccccc1NC(=S)N1CCN(c2cccc(C)c2C)CC1,i,i,-2,-1,i,i,/,/
O=c1oc2ccccc2c(N2CCC(c3ccccc3)CC2)c1[N+](=O)[O-],i,i,-4,-1,i,i,5,i
